Reference: ChEMBL document CHEMBL3865799, “Synthesis of a series of novel dihydroartemisinin monomers and dimers containing chalcone as a linker and their anticancer activity” (Eur J Med Chem, 2016)
Active and inactive are the calls of the source. The calls are words filed in the database; no cut-off is given here.

Assays:
[1] = test system: Vero; experiment: Selectivity index, ratio of IC50 for African green monkey Vero cells to IC50 for human PC3 cells; assay type: functional
How it was run: (§1)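 Suspension cells were seeded at 1.5 × 10^4 per well and adherent lines at 70–75% confluence, then exposed to a range of concentrations. MTT was added 3 h before the end, formazan dissolved in DMSO, and OD read at 570 nm (reference 620 nm). Growth inhibition was taken relative to untreated cells. IC50 came from the MTT data; SI = IC50 in Vero cells / IC50 in the tumour line.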

[2] = test system: HL-60; experiment: Induction of apoptosis in human HL60 cells assessed as induction of apoptotic bodies at 0.5 uM after 24 hrs by hoechst 33258 staining-based microscopic analysis; assay type: functional, cell-based
How it was run: (§2)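 HL-60 cells at 0.5 × 10^6/ml were treated for 24 h with […] compound in DMSO vehicle (<0.2%). Cells were fixed in cold acetic acid:methanol (1:3) for 1 h on ice, spread on slides and air-dried overnight. Slides were stained with Hoechst 33258 for 30 min, mounted in glycerol:PBS and viewed by fluorescence microscopy at 20×. Morphology was checked by phase contrast. One of three experiments shown.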

[3] = Cytotoxicity against human PC3 cells assessed as cell growth inhibition at 10 uM after 48 hrs by MTT assay; assay type: functional; conditions: PC-3, 48 h, read-out: GI
How it was run: (§3)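 Adherent lines at 70–75% confluence, grown at 37 °C in 5% CO2 with 10% FCS. Exposed 48 h to compound in DMSO (vehicle <0.2% v/v). MTT dye added 3 h before termination; formazan dissolved in DMSO, OD 570 nm with 620 nm reference. Growth inhibition expressed as % of untreated; IC50 taken from the dose series.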

[4] = test system: HL-60; experiment: Induction of apoptosis in human HL60 cells assessed as cell shrinkage after 24 hrs phase contrast microscopic analysis; assay type: functional, cell-based
How it was run: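 HL-60 cells at 0.5 × 10^6 cells/ml treated 24 h with compound at 0.2, 0.5, 1 or 5 (DMSO vehicle). Treated and control cells photographed under a phase contrast microscope at 20× and scored for morphology.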

[5] = test system: HL-60; experiment: Induction of apoptosis in human HL60 cells assessed as morphological alterations after 24 hrs by hoechst 33258 staining-based microscopic analysis; assay type: functional, cell-based; how it was run: as §2
[6] = Cell cycle arrest in human HL60 cells assessed as accumulation at S phase at 0.2 uM after 24 hrs by propidium iodide-DNA fluorescence based FACS analysis (reference value: 53 %); assay type: functional; conditions: HL-60
How it was run: (§4)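 HL-60 cells seeded at 0.5 × 10^6 cells/ml, exposed 24 h to compound (DMSO vehicle, <0.2% v/v). Pelleted at 400×g, PBS-washed, fixed in 70% ethanol at 4 °C overnight. RNase A treatment at 37 °C for 1.30 h, then propidium iodide staining for 20 min. Flow cytometry on 10,000 events, FL2-A vs FL2-W; subG0 (apoptotic) and phase populations gated.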

[7] = test system: HL-60; experiment: Induction of apoptosis in human HL60 cells assessed as condensation of nuclei after 24 hrs by hoechst 33258 staining-based microscopic analysis; assay type: functional, cell-based; how it was run: as §2
[8] = Cytotoxicity against human HL60 cells assessed as cell growth inhibition at 1 uM after 48 hrs by MTT assay; assay type: functional; conditions: HL-60, 48 h, read-out: GI
How it was run: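 HL-60 suspension cells, 1.5 × 10^4 per well, grown at 37 °C in 5% CO2 with 10% FCS. Treated 48 h with compound in DMSO (vehicle <0.2% v/v). MTT added 3 h before the end. Formazan dissolved in DMSO and read at 570 nm (reference 620 nm). % growth inhibition computed against untreated cells; IC50 taken from the concentration series.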

[9] = Cytotoxicity against human PC3 cells assessed as cell growth inhibition at 1 uM after 48 hrs by MTT assay; assay type: functional; conditions: PC-3, 48 h, read-out: GI; how it was run: as §3
[10] = Cytotoxicity against human MIAPaCa2 cells assessed as cell growth inhibition at 10 uM after 48 hrs by MTT assay; assay type: functional; conditions: MIA PaCa-2, 48 h, read-out: GI; how it was run: as §3
[11] = test system: HL-60; experiment: Induction of apoptosis in human HL60 cells assessed as loss of mitochondrial membrane potential at 0.5 uM after 24 hrs by Rh123 dye-based FACS analysis (reference value: 5%); assay type: functional
[12] = Cell cycle arrest in human HL60 cells assessed as accumulation at G2 phase at 5 uM after 24 hrs by propidium iodide-DNA fluorescence based FACS analysis (reference value: 1 %); assay type: functional; conditions: HL-60; how it was run: as §4
[13] = Cytotoxicity against human MIAPaCa2 cells assessed as cell growth inhibition at 0.5 uM after 48 hrs by MTT assay; assay type: functional; conditions: MIA PaCa-2, 48 h, read-out: GI; how it was run: as §3
[14] = Cytotoxicity against human LS180 cells assessed as cell growth inhibition at 10 uM after 48 hrs by MTT assay; assay type: functional; conditions: LS180, 48 h, read-out: GI; how it was run: as §3
[15] = Cytotoxicity against human HepG2 cells assessed as cell growth inhibition at 1 uM after 48 hrs by MTT assay; assay type: functional; conditions: HepG2, 48 h, read-out: GI; how it was run: as §3
[16] = Cytotoxicity against human MIAPaCa2 cells assessed as cell growth inhibition at 30 uM after 48 hrs by MTT assay; assay type: functional; conditions: MIA PaCa-2, 48 h, read-out: GI; how it was run: as §3
[17] = Aqueous solubility of the compound at pH 7; assay type: physicochemical
[18] = Cytotoxicity against human LS180 cells assessed as cell growth inhibition at 50 uM after 48 hrs by MTT assay; assay type: functional; conditions: LS180, 48 h, read-out: GI; how it was run: as §3
[19] = test system: HepG2; experiment: Selectivity index, ratio of IC50 for African green monkey Vero cells to IC50 for human HepG2 cells; assay type: functional; how it was run: as §1
[20] = Cytotoxicity against human HepG2 cells assessed as cell growth inhibition at 10 uM after 48 hrs by MTT assay; assay type: functional; conditions: HepG2, 48 h, read-out: GI; how it was run: as §3
[21] = Cytotoxicity against human MIAPaCa2 cells assessed as cell growth inhibition at 1 uM after 48 hrs by MTT assay; assay type: functional; conditions: MIA PaCa-2, 48 h, read-out: GI; how it was run: as §3
[22] = Cytotoxicity against human PC3 cells assessed as cell growth inhibition at 30 uM after 48 hrs by MTT assay; assay type: functional; conditions: PC-3, 48 h, read-out: GI; how it was run: as §3
[23] = Lipophilicity, log P of the compound; assay type: physicochemical; conditions: octanol/water
[24] = Cytotoxicity against human HepG2 cells assessed as cell growth inhibition at 0.5 uM after 48 hrs by MTT assay; assay type: functional; conditions: HepG2, 48 h, read-out: GI; how it was run: as §3
[25] = Cytotoxicity against human LS180 cells assessed as cell growth inhibition at 0.5 uM after 48 hrs by MTT assay; assay type: functional; conditions: LS180, 48 h, read-out: GI; how it was run: as §3
[26] = Cell cycle arrest in human HL60 cells assessed as accumulation at subG0 phase after 24 hrs by propidium iodide-DNA fluorescence based FACS analysis; assay type: functional; conditions: HL-60; how it was run: as §4
[27] = Cytotoxicity against human LS180 cells assessed as cell growth inhibition at 1 uM after 48 hrs by MTT assay; assay type: functional; conditions: LS180, 48 h, read-out: GI; how it was run: as §3
[28] = Cell cycle arrest in human HL60 cells assessed as accumulation at subG0 phase at 5 uM after 24 hrs by propidium iodide-DNA fluorescence based FACS analysis (reference value: 5 %); assay type: functional; conditions: HL-60; how it was run: as §4
[29] = Cytotoxicity against human MIAPaCa2 cells assessed as cell growth inhibition after 48 hrs by MTT assay; assay type: functional, cell-based; conditions: MIA PaCa-2, 48 h; how it was run: as §3
[30] = test system: HL-60; experiment: Induction of apoptosis in human HL60 cells assessed as loss of mitochondrial membrane potential at 5 uM after 24 hrs by Rh123 dye-based FACS analysis (reference value: 5%); assay type: functional
[31] = Cell cycle arrest in human HL60 cells assessed as accumulation at subG0 phase at 5 uM after 24 hrs by propidium iodide-DNA fluorescence based FACS analysis (reference value: 5 %); conditions: HL-60

Row | Compound | Ratio IC50 [1] | Activity [2] | inhibition of growth at 10 µM [3] | Activity [4] | Activity [5] | Activity [6] | Activity [7] | inhibition of growth at 1 µM [8] | inhibition of growth at 1 µM [9] | inhibition of growth at 10 µM [10] | Activity [11] | Activity [12] | inhibition of growth at 0.5 µM [13] | inhibition of growth at 30 µM [16] | inhibition of growth at 50 µM [18] | Ratio IC50 [19] | inhibition of growth at 30 µM [22] | Activity [28] | IC50 [29] | Activity [30] | also measured
1 | C[C@H]1[C@@H](OCCOc2cccc(C(=O)/C=C/c3ccc(O)cc3)c2)O[C@@H]2O[C@@]3(C)CC[C@H]4[C@H](C)CC[C@@H]1[C@@]24OO3 | 80 | Active | 29.6% | Dose-dependent effect | Dose-dependent effect | 46% | Dose-dependent effect | 57% | 22.8% | 15.1% | 34% | 16% | 12.7% | 37.8 to 77.4% | 35.2% | 55 | 83.5% | 70% | 39 µM | 58% | inhibition of growth at 10 µM [14]: 27.2%; inhibition of growth at 1 µM [15]: 29.6%; solubility [17]: > 100 µg/mL; inhibition of growth at 10 µM [20]: 37.7%; inhibition of growth at 1 µM [21]: 13%; logP [23]: 6.33; inhibition of growth at 0.5 µM [24]: 25.2%; inhibition of growth at 0.5 µM [25]: 21.7%; Activity [26]: Dose-dependent effect; inhibition of growth at 1 µM [27]: 24.7%
2 | C[C@H]1[C@@H](O)O[C@@H]2O[C@@]3(C)CC[C@H]4[C@H](C)CC[C@@H]1[C@@]24OO3 [ARTENIMOL] | 25 | – | – | – | – | 49% | – | 48.1% | – | – | 20% | 5% | – | 58% | 42% | 1.81 | 41% | 27% | 58 µM | 41% | Activity [31]: 27%
3 | C[C@H]1[C@@H](OCCOc2ccc(/C=C/C(=O)c3ccc(O)cc3)cc2)O[C@@H]2O[C@@]3(C)CC[C@H]4[C@H](C)CC[C@@H]1[C@@]24OO3 | 82 | Active | 41.5% | Dose-dependent effect | Dose-dependent effect | 46% | Dose-dependent effect | 78.8% | 25.4% | 16.8% | 27% | 10% | 6.2% | 68.3 to 86.8% | 75.2% | 450 | 88.6% | 95% | 22 µM | 61% | Activity [31]: 95%; inhibition of growth at 10 µM [14]: 36.6%; inhibition of growth at 1 µM [15]: 23.8%; solubility [17]: > 100 µg/mL; inhibition of growth at 10 µM [20]: 60.4%; inhibition of growth at 1 µM [21]: 9.1%; logP [23]: 6.33; inhibition of growth at 0.5 µM [24]: 20.2%; inhibition of growth at 0.5 µM [25]: 32.2%; Activity [26]: Dose-dependent effect; inhibition of growth at 1 µM [27]: 36.5%
